Kir21 block: Kir2.1 (mouse) channel inhibition. P35561. HEK293-Kir2.1, FluxOR thallium flux fluorescence; stronger effect = lower value. B-score at 10 µM. 0.85% of 310,000 active. AID 1672;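 active = fluorescence ratio B-score at or below minus 3 SD of library scores, with starting-brightness B-score within 2 SD, cut at about -4.2 in these data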;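 note: channel flux triggered by added potassium and thallium sulfate stimulus; B-score of peak minus minimum fluorescence over baseline after thallium stimulus; more negative B-score means stronger Kir2.1 block with less thallium influx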
KCNQ1 act: human KCNQ1 channel potentiation or activation; P51787; CHO-K1 KCNQ1, thallium flux FluxOR fluorescence; stronger effect = higher value; B-score at 10 µM; 0.35% of 310,000 active; AID 2648;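 active = fluorescence ratio B-score, a plate-corrected score, at least three library SD, with initial intensity B-score within 5 SD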
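Assay system: CHO-K1 cells stably expressing KCNQ1; Medium: assay buffer with matched DMSO; Also added: K+/Tl+ depolarizing stimulus; Dosing: single dose; Timing: dye 90 min, compound 20 min, room temperature; Measured by: kinetic FluxOR thallium fluorescence, 10-s 1-Hz baseline, 110-s post-stimulus read; Read-out: peak-minus-minimum fluorescence over initial fluorescence, negative-control normalized, B-scored.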
KCNK3 block: human KCNK3 channel inhibition, primary screen; O14649; AID 602410; 0.84% of 340,000 active; CHO-KCNK3 thallium flux, FluxOR fluorescence; stronger effect = lower value; B-score at 10 µM;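 active = B-score under library mean minus 4 SD, starting fluorescence ratio at most library mean plus 5 SD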;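 note: more negative B-score means stronger inhibition of thallium flux through KCNK3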
KCNK9 block: human KCNK9 channel inhibition | B-score at 10 µM | HEK293 KCNK9, FluxOR thallium flux fluorescence; stronger effect = lower value | 1.2% of 310,000 active | Q9NPC2 | AID 488922;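 active = ratio B-score over 3 SD below the library mean, with starting fluorescence within 5 SD of its mean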;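 note: negative B-score means less thallium flux so channel inhibition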
KCNQ1 inh: blocks the human KCNQ1 potassium channel | 1.3% of 310,000 active | CHO-K1 KCNQ1, FluxOR thallium flux fluorescence; stronger effect = higher value | P51787 | B-score at 10 µM | AID 2642;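 active = compounds whose thallium flux B-score, printed positive for inhibition, exceeds three library SD while starting fluorescence stays within three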;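 note: channel opened by potassium depolarization with thallium stimulus after 20 min compound exposure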
hERG rescue: hERG (human) protection from proarrhythmic block; 0.51% of 310,000 active; CHO-hERG, FluxOR thallium flux, dofetilide IC70 present; activation (rescue from dofetilide block), less the hit threshold, % at 10 µM;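 active = activation above the mean of controls blocked by dofetilide plus 5 SD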;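 note: thallium influx through hERG after potassium depolarization seen as dye fluorescence rise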
KCNK9 inh conf: human KCNK9 inhibitor confirmation | shares compounds with KCNK9 block | inhibition, % at 10 µM | HEK293 KCNK9 cells, FluxOR thallium flux fluorescence | 43% of 4,900 active;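 active = thallium signal inhibited by more than 5 SD of the compound-free buffer control wells, on both duplicate plates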;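 note: 0% = assay buffer control wells without compound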
Kir2-1 spec: selectivity of KCNK9 modulators against mouse Kir2.1; inhibition, % at 10 µM; 4% of 4,900 active; shares compounds with KCNK9 block; Kir2.1 cells, FluxOR thallium flux fluorescence;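 active = thallium signal drop more than 5 SD beyond the mean of the no-compound control wells, seen in both duplicate plates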;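 note: signal is fluorescence rise after thallium addition divided by baseline fluorescence; plate controls were assay buffer only for no effect and full block by chlorpromazine control for full effect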
KCNK9 uninduced: second check of KCNK9 modulator effects in non-induced HEK293 cells; 40% of 4,900 active; FluxOR thallium flux; AID 492997; shares compounds with KCNK9 block; inhibition, % at 10 µM;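 active = thallium signal drop beyond 5 SD of the untreated control mean, on both duplicate plates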;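 note: plate controls were buffer only IC0 wells for no effect and SID17386958 at its maximal inhibitory level for full effect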
* marks the source's active call; other numbers are inactive results. Most compounds without a hit are left out; they make up all but 3.8% or so of the library.

`Cc1cccc(-n2nc(C(=O)c3ccco3)cc(-c3nc4ccccc4[nH]3)c2=N)c1` gave Kir21 block 1.2, KCNQ1 act inactive, KCNK3 block inactive, KCNK9 block inactive, KCNQ1 inh 10*, hERG rescue -23, KCNK9 inh conf inactive, Kir2-1 spec inactive and KCNK9 uninduced inactive.
For COc1ccccc1C(=O)NCC(=O)N/N=C/c1cn[nH]c1-c1ccccc1 the results were Kir21 block 3.1, KCNQ1 act inactive, KCNK3 block inactive, KCNK9 block inactive, KCNQ1 inh inactive and hERG rescue -10.
Screening CCCCCCCC(=O)NNC(=O)c1c(O)c2ccccc2n(CC)c1=O returned Kir21 block 2.9, KCNQ1 act inactive, KCNK3 block inactive, KCNK9 block inactive, KCNQ1 inh inactive, hERG rescue -6, KCNK9 inh conf inactive, Kir2-1 spec inactive and KCNK9 uninduced inactive.
CC1(CCC(=O)N2CCCC(N3CCN(c4cccc(C(F)(F)F)c4)CC3)C2)CC1 (centres undefined) was read as Kir21 block 0.33, KCNQ1 act inactive, KCNK3 block inactive, KCNK9 block inactive, KCNQ1 inh inactive, hERG rescue -17, KCNK9 inh conf inactive, Kir2-1 spec inactive and KCNK9 uninduced inactive.
Screening O=C(Nc1cccnc1)c1cn(-c2ccccc2)nc1-c1cccs1 returned Kir21 block -0.23, KCNQ1 act inactive, KCNK3 block inactive, KCNK9 block inactive, KCNQ1 inh inactive and hERG rescue -8.
O=C(Nc1ccc(Cl)c(NC(=O)c2cccs2)c1)c1ccco1 was read as Kir21 block -1.6, KCNQ1 act inactive, KCNK3 block inactive, KCNK9 block inactive, KCNQ1 inh inactive and hERG rescue -5.
`Clc1cccc(COn2c(-c3ccc(Cl)cc3Cl)nc3ncccc32)c1` gave Kir21 block -2.3, KCNQ1 act inactive, KCNK3 block inactive, KCNK9 block -8.8*, KCNQ1 inh inactive, hERG rescue -11, KCNK9 inh conf 46%*, Kir2-1 spec inactive and KCNK9 uninduced 35%*.
`CCCN(C(=O)C1CC(=O)N(c2ccccc2C(C)CC)C1)C1CCS(=O)(=O)C1` (centres undefined) gave KCNK3 block inactive.
`CC(=O)Nc1ccc(OCCOc2ccc([N+](=O)[O-])cc2)cc1` gave Kir21 block -0.41, KCNQ1 act inactive, KCNK3 block inactive, KCNK9 block inactive, KCNQ1 inh inactive and hERG rescue -4.
CCC1=NN2C(=N)/C(=C\c3cccn3-c3cccc(Cl)c3)C(=O)N=C2S1 was read as Kir21 block -0.87, KCNQ1 act inactive, KCNK3 block inactive, KCNK9 block inactive, KCNQ1 inh inactive, hERG rescue -5, KCNK9 inh conf inactive, Kir2-1 spec inactive and KCNK9 uninduced inactive.
For Cc1ncc(N=Nc2ccc(F)cc2)c(-c2ccc(Cl)cc2)n1 the results were Kir21 block 0.93, KCNQ1 act inactive, KCNK3 block inactive, KCNK9 block inactive, KCNQ1 inh inactive and hERG rescue -11.
O=C(Nc1sc2c(c1C(=O)NCc1ccco1)CCCC2)c1ccc2c(c1)OCO2 was read as Kir21 block -0.57, KCNQ1 act inactive, KCNK3 block inactive, KCNK9 block -10*, KCNQ1 inh inactive, hERG rescue -4, KCNK9 inh conf 42%*, Kir2-1 spec inactive and KCNK9 uninduced inactive.
Screening COc1cccc(Oc2ccc(C(F)(F)F)cc2N)c1 returned Kir21 block 0.54, KCNQ1 act inactive, KCNK3 block inactive, KCNK9 block -8.4*, KCNQ1 inh inactive, hERG rescue -12, KCNK9 inh conf 54%*, Kir2-1 spec inactive and KCNK9 uninduced 32%*.
`O=C(Nc1cccc(S(=O)(=O)N2CCCCCC2)c1)c1cc(=O)c2ccccc2o1` gave Kir21 block 0.11, KCNQ1 act inactive, KCNK3 block inactive, KCNK9 block inactive, KCNQ1 inh inactive and hERG rescue -11.
For O=S(=O)(Nc1c(S(=O)(=O)c2ccccc2)c2nc3ccccc3nc2n1C1CCCCC1)c1ccccc1 the results were Kir21 block -5.1*, KCNQ1 act inactive, KCNK3 block inactive, KCNK9 block inactive, KCNQ1 inh inactive, hERG rescue -17, KCNK9 inh conf inactive, Kir2-1 spec inactive and KCNK9 uninduced inactive.
`Cc1sc2cc3c(c(C(=O)c4ccccc4)[n+]2c1C)-c1cccc2cccc-3c12` gave Kir21 block -13*, KCNQ1 act inactive, KCNK9 block -10*, KCNQ1 inh inactive, hERG rescue -46, KCNK9 inh conf 41%*, Kir2-1 spec 64%* and KCNK9 uninduced 34%*.
O=C(Nc1cccc(Cl)c1)N(CCN1CCOCC1)Cc1cccc(Cl)c1 was read as Kir21 block -0.68, KCNQ1 act inactive, KCNK3 block -11*, KCNK9 block -12*, KCNQ1 inh 6*, hERG rescue -17, KCNK9 inh conf 54%*, Kir2-1 spec inactive and KCNK9 uninduced 34%*.
`COc1cc(CN2CCCC(C(=O)c3ccc4c5c(cccc35)CC4)C2)cc(OC)c1O` (centres undefined) gave Kir21 block -2.6, KCNQ1 act inactive, KCNK3 block inactive, KCNK9 block inactive, KCNQ1 inh inactive, hERG rescue -18, KCNK9 inh conf inactive, Kir2-1 spec inactive and KCNK9 uninduced inactive.
Screening COc1ccc2c(c1)C=Cc1ccccc1O2 returned Kir21 block 0.8, KCNQ1 act inactive, KCNK9 block inactive, KCNQ1 inh inactive and hERG rescue 1.
`CCC(NC(=O)c1cccc(Cn2nc(C)c([N+](=O)[O-])c2C)c1)c1ccc(C(C)C)cc1` (centres undefined) gave Kir21 block 0.42, KCNQ1 act inactive, KCNK3 block inactive, KCNK9 block inactive, KCNQ1 inh inactive, hERG rescue -8, KCNK9 inh conf inactive, Kir2-1 spec inactive and KCNK9 uninduced inactive.
